Sampled rows, rich in hits. Any-hit rate of the full collection: about 1.9%.
FID counter – counter-screen for HCV NS3 helicase inhibitors: DNA intercalator displacement; AID 1845; actives 0.17% (n = 290,000); inhibition, % at 7.9 µM; DNA fluorescent intercalator displacement, fluorescence; in the data active = inhibition above about 37%;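 also: 0% = vehicle and 100% = reference compound; higher means more ethidium bromide displaced from hairpin DNA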
core dimer inh – blocks dimerization of HCV core protein. actives 0.33% (n = 300,000). inhibition, % at 5 µM. AID 1899. TR-FRET GST/Flag-core106 dimerization, 1536-well;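 active = inhibition above the mean of all tested compounds plus 3 SD, set per screening campaign, cut at about 45% in these data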
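Assay system: Tagged HCV core106 pair (GST and Flag) | Buffer or medium: KF-containing HEPES buffer, pH 7.45, DTT, CHAPS, BSA | Also added: Eu donor and XL665 acceptor anti-tag antibodies | Dosing: One concentration, 5 µM, in 0.5% DMSO | Timing: 4 h at 22.5 °C | Technique: TR-FRET 671 and 617 nm emission | Repeats: Singlicate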
GPR7 antag – human neuropeptides B/W receptor 1 antagonism; actives 1.1% (n = 290,000); GPR7-expressing cells, fluorescence antagonist assay; AID 1861; inhibition, % at 4.4 µM; P48145; in the data active = inhibition above about 16%, passing the limit was not always enough;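 also: cells stimulated with the agonist NPW; 0% = agonist with vehicle and 100% = vehicle without agonist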
Target sequence (P48145 whole entry, looked up): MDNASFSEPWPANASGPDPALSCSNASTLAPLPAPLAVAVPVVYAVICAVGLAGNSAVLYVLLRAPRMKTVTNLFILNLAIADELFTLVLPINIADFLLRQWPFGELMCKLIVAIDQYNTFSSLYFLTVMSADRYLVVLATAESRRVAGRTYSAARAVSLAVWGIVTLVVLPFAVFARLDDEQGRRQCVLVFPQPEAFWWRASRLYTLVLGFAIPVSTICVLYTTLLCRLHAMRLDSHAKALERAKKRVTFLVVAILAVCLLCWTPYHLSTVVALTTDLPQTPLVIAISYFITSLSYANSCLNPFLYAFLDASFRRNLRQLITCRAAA
NS3 helicase inh – HCV NS3 helicase inhibition | NS3 helicase DNA unwinding, Cy5 molecular beacon fluorescence | inhibition, % at 10.9 µM | actives 0.56% (n = 290,000) | AID 1800;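 active = inhibition above the mean of all tested compounds plus 3 SD, set per campaign, cut at about 35% in these data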;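 also: 0% = DMSO wells and 100% = thioflavine S control wells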
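assay system = NS3 helicase fragment of HCV | buffer or medium = MOPS pH 6.5, MgCl2, DTT, Tween20, BSA | timing = 60 min unwinding reaction at 25 °C after ATP addition | signal = Cy5 beacon fluorescence read at start and 1 h | read-out basis = % inhibition of unwinding | control set = low DMSO, high thioflavine S at 110 µM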
p-CIP stab down – compounds decreasing mouse p/CIP protein stability; actives 0.01% (n = 290,000); decrease of EGFP signal, % at 10 µM; Q05BA5; F442A p/CIP-EGFP cells, EGFP fluorescence, 16 h; AID 1984;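 active = EGFP signal decrease of at least 30% at 10 µM or well 3 SD below plate mean, unless failing retest; inactive = the rest, including hits failing retest or dose response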
GPR7 antag conf – confirmation of human GPR7 antagonists; shares compounds with GPR7 antag; GPR7-expressing cells, calcium fluorescence antagonist mode; inhibition, % at 4.4 µM; actives 52% (n = 2,400); in the data active = inhibition above about 24%;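 also: stimulated with the GPR7 agonist NPW; 0% = agonist plus vehicle and 100% = vehicle alone without agonist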
MCHR1 antag – antagonizes human MCHR1, a GPR7 antagonist counter-screen; MCHR1-expressing cells, fluorescence antagonist assay; actives 62% (n = 2,400); shares compounds with GPR7 antag; inhibition, % at 4.4 µM; in the data active = inhibition above about 22%;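 also: 0% = vehicle with agonist and 100% = vehicle without agonist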
The depositor's hits bear a star; / = no result shown; ! = not active in a repeat.

SMILES	FID counter	core dimer inh	GPR7 antag	NS3 helicase inh	p-CIP stab down	GPR7 antag conf	MCHR1 antag
O=C(CSc1nc2ccc(NC(=O)c3ccccc3C(=O)O)cc2s1)Nc1ccc(F)c([N+](=O)[O-])c1	13.9	27.1	25.9*	-11.5	-3.6	26.4*	66.0*
O=C(Nc1ccc(N2CCOCC2)cc1)C1CC(=O)N(c2ccc(F)cc2)C1 (configuration not stated)	1.2	4.0	-11.2	-0.5	4.4	/	/
Cc1ccccc1OCCn1c(=O)sc2ccccc21	-15.2	10.2	21.0*	-7.0	-3.0	13.5	36.6*
COc1ccccc1N1CCN(S(=O)(=O)c2ccc3c(c2)oc(=O)n3C)CC1	-25.8	3.4	29.9*	11.3	8.9	3.7	-1.7
COc1ccc(C(=O)COC(=O)c2ccco2)cc1	-4.1	4.0	-6.1	12.4	2.5	/	/
COC(=O)CSc1nc2ccc(NC(=O)CSc3nnnn3Cc3ccccc3)cc2s1	-4.9	10.3	37.0*	8.0	4.6	63.8*	54.7*
Cc1cc(C(=O)NC2CCCN(Cc3ccccc3F)C2)n[nH]1 (configuration not stated)	-4.8	-2.3	-13.7	2.0	-14.3	/	/
CC(Sc1nc2ccccc2c(=O)n1CC1CCCO1)C(=O)Nc1ccc(S(N)(=O)=O)cc1 (configuration not stated)	/	-4.1	/	/	/	/	/
COc1ccc(OC)c(NC(=O)c2cccc(N3C(=O)C4C5C=CC(C6CC56)C4C3=O)c2)c1 (configuration not stated)	-31.3	0.0	24.1*	-0.8	-5.8	21.8	69.4*
Nc1cc(=O)[nH]c2nnc(SCC(=O)Nc3cccc4ccccc34)n12	-2.0	-11.2	5.8	6.5	-15.4	/	/
COCCNC(=O)Cn1c(=O)n(CCCCCC(=O)NCc2ccc3c(c2)OCO3)c(=O)c2sccc21	-20.0	0.3	29.4*	2.7	1.0	-6.6	-3.5
Cc1ccccc1CC1(CO)CCCN(C(=O)c2ccccc2N(C)C)C1 (configuration not stated)	-32.6	-0.7	30.8*	1.1	4.4	36.1*	30.7*
CCCCCCCCCCOC(=O)Cn1c(COc2ccc(OC)cc2)[n+](C)c2ccccc21	23.2	-3.7	79.4*	-58.6	-6.0	77.9*	83.1*
COc1cccc(NC(=O)Nc2cccn(Cc3ccc(C)cc3)c2=O)c1	-2.5	13.1	-5.1	0.3	-8.0	/	/
Cc1ccc2nccc(C(=O)N3CCCC(Nc4ccc(C)c(C)c4)C3)c2c1 (configuration not stated)	-40.4	-2.9	27.4*	-11.0	-19.5	-5.2	-8.6
CN(CC(O)COc1ccccc1F)C1CCCCC1 (configuration not stated)	-3.4	-0.3	1.5	2.0	0.0	/	/
OCc1ccccc1N=c1ssnc1Cl	2.1	6.5	31.1*	-10.4	-1.6	3.6	17.5
Cc1ccc(NS(=O)(=O)c2ccc(C(=O)OCC(=O)Nc3cc(C)on3)cc2)cc1	-3.9	/	26.0*	1.2	1.3	38.4*	52.1*
Cc1ccc(S(=O)(=O)N(C)S(=O)(=O)c2ccc(C#N)cc2)cc1	-12.2	-1.8	24.7*	4.8	-4.7	19.0	25.0*
O=C(c1cnccn1)N(Cc1cccs1)C1(C(=O)NC2CCCCC2)CCCCC1	-30.8	11.4	41.4*	1.5	-5.2	30.3*	30.0*
CCN(CC(=O)NCc1ccc(F)cc1)CC(=O)NC1CCCC1	-13.0	-4.1	-7.3	-8.3	-12.6	/	/
COc1ccc2c(c1)C(=O)C(=O)N2CC1COc2ccccc2O1 (configuration not stated)	-5.1	4.5	30.7*	4.6	-2.3	20.5	26.7*
CC1Cc2ccccc2N1C(=O)c1cccnc1 (configuration not stated)	-0.5	-3.2	-7.9	10.9	-20.9	/	/
CCCCN(CCCC)CC(O)CN(c1cc([N+](=O)[O-])ccc1OC)S(=O)(=O)c1ccccc1 (configuration not stated)	32.4	-0.5	36.2*	-44.4	0.6	41.0*	33.6*
O=C1CCC(C(=O)N(Cc2cccs2)C2(C(=O)NC3CCCCC3)CCCCC2)N1 (configuration not stated)	-20.1	1.8	12.9	5.0	-9.3	/	/
SMILES	FID counter	core dimer inh	GPR7 antag	NS3 helicase inh	p-CIP stab down	GPR7 antag conf	MCHR1 antag
O=C(Cc1ccc(S(=O)(=O)N2CCCCC2)s1)Nc1ccc(F)cc1F	-14.5	15.7	35.1*	1.7	-12.1	20.4	18.8
CC(C)NC(=O)COC(=O)c1ccc(Oc2ccccc2)cc1	-17.1	-0.8	28.4*	-2.1	-14.4	5.6	34.9*
Cc1cc(/C=N/NC(=O)c2ccc(CN3CCOCC3)cc2)c(C)n1-c1ccccc1	-2.1	1.4	-4.1	8.6	-8.9	/	/
O=C(CCCCn1c(=O)[nH]c2ccsc2c1=O)NCc1ccc2c(c1)OCO2	-8.1	0.8	11.2	-3.0	-13.4	/	/
Cc1cccc(CN2CCNC2=O)c1	-4.1	2.6	21.0*	2.7	5.2	-2.9	-5.6
C=CCOc1ccc(/C=C2\SC(N3CCCCC3)=NC2=O)cc1	-34.3	8.9	-11.7	-0.4	-4.6	/	/
O=C(COC(=O)c1cc([N+](=O)[O-])ccc1N1CCOCC1)NCc1ccc(Cl)cc1Cl	-16.0	1.0	23.5*	-2.9	1.3	34.5*	35.8*
Cc1ccc(C)c(OCCC(=O)NCCc2ccc(F)cc2)c1	-41.5	3.7	6.9	-7.9	-1.3	/	/
CCC(C)CCN1C(Nc2ccccc2)=NC[C@@H]1Cc1ccccc1 (some centres not stated)	7.1	0.7	/	-21.1	-29.3	/	19.4
O=C(CN1CCC(c2nc3ccccc3s2)CC1)NCc1cccs1	-12.2	7.9	48.1*	-16.5	-3.4	39.2*	57.5*
Cc1ccccc1OCc1n(CC(=O)OC2CC(C)CCC2C(C)C)c2ccccc2[n+]1C (configuration not stated)	37.9*!	-8.5	42.1*	-39.6	0.4	61.0*	92.1*
O=C(COC(=O)CCc1c[nH]c2ccccc12)Nc1ccc([N+](=O)[O-])cc1	15.6	1.6	26.1*	-6.3	7.5	48.8*	40.8*
COc1cccc(CC2(CO)CCCN(Cc3c(C)cc(C)cc3-n3cccn3)C2)c1 (configuration not stated)	9.9	6.1	/	-16.7	4.0	/	9.4
O=C(Nc1ccc2c(c1)CCCN2C(=O)c1cccs1)c1c(F)cccc1Cl	-31.4	-4.5	25.9*	2.0	3.7	16.0	40.6*
O=C(Cc1ccc(S(=O)(=O)N2CCOCC2)s1)Nc1ccc(S(=O)(=O)N2CCCCC2)cc1	/	4.9	/	/	/	/	/
CCOc1ccc(NC(=O)c2ccc3c(=O)n(-c4ccc(OC)cc4OC)c(=S)[nH]c3c2)cc1	-29.9	0.5	24.5*	5.7	-13.2	43.9*	64.6*
Cc1cc(C)n(CCCNC(=O)CCNS(=O)(=O)c2ccccc2C(F)(F)F)n1	-22.4	1.6	-16.0	-3.2	-2.4	/	/
